Laboratory results as given in ChEMBL document CHEMBL1134340, “GnRH antagonists: a new generation of long acting analogues incorporating p-ureido-phenylalanines at positions 5 and 6” (J Med Chem, 2001).
*1 amine or outer side, *2 acyl side, *3 side chain or, on linkers, in order; H or OH if unused. Where a SMILES comes first, the peptide text is derived from it. Side-chain parts run from the residue outwards. [ ]: non-standard residue; d: D form. Phe(4-NHCONH2) = NC(=O)Nc1ccc(C[C@H](N)C(=O)O)cc1; dPhe(4-NH2) = Nc1ccc(C[C@@H](N)C(=O)O)cc1; dPhe(4-Cl) = N[C@H](Cc1ccc(Cl)cc1)C(=O)O; Phe(4-NH2) = Nc1ccc(C[C@H](N)C(=O)O)cc1; d2Nal = N[C@H](Cc1ccc2ccccc2c1)C(=O)O; Lys(iPr) = CC(C)NCCCC[C@H](N)C(=O)O; d3Pal = N[C@H](Cc1cccnc1)C(=O)O; CO = O=C([*:1])[*:2]

How the values were obtained:
Rattus norvegicus [1] = species: Rattus norvegicus; experiment: Compound was tested for histamine release at a concentration of 30 ug/mL; assay type: functional
Outline: (§1)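 Sprague-Dawley rat peritoneal mast cells, Percoll-purified, in heparinized balanced salt solution with albumin, pH 7.2. Cells exposed to compound or vehicle for 2 min at 37 °C. Supernatant histamine measured spectrofluorometrically after o-phthalaldehyde derivatization; pellets lysed for retained histamine. Reported as % of total histamine released, corrected for spontaneous release in vehicle.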

Rattus norvegicus [2] = species: Rattus norvegicus; experiment: Compound was tested for inhibition of Leutenizing hormone release at 72 hours (long duration) in castrated male rat assay; assay type: functional; parameters: concentration or dose not given beside the values
Outline: (§2)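 Male Sprague-Dawley rats (180-200 g), castrated under ether 10 days earlier, 5 per group. 50 µg/rat given sc in 100 µL 40 mM phosphate buffer with 0.1% BSA and 0.6% DMSO; acyline run as internal standard. Tail blood taken predose and at 24, 48, 72, 96 (sometimes 120) h; plasma LH by RIA. Duration classed by >80% LH inhibition at each time.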

Rattus norvegicus [3] = species: Rattus norvegicus; experiment: Compound was tested for histamine release at a concentration of 100 ug/mL; assay type: functional; outline: as §1
Rattus norvegicus [4] = species: Rattus norvegicus; experiment: Compound was tested for inhibition of Leutenizing hormone release at 48 hours (intermediate duration) in castrated male rat assay; assay type: functional; parameters: concentration or dose not given beside the values; outline: as §2
Rattus norvegicus [5] = species: Rattus norvegicus; experiment: Compound was tested for inhibition of Leutenizing hormone release at 24 hours (short duration) in castrated male rat assay; assay type: functional; parameters: concentration or dose not given beside the values; outline: as §2
[6] = molecular target: T1, Gonadotropin-releasing hormone receptor (Homo sapiens, UniProt P30968); experiment: Antagonism of human GnHR receptor, determined in a reporter gene assay in HEK293 cells; assay type: functional, cell-based
T1 sequence (P30968 whole entry): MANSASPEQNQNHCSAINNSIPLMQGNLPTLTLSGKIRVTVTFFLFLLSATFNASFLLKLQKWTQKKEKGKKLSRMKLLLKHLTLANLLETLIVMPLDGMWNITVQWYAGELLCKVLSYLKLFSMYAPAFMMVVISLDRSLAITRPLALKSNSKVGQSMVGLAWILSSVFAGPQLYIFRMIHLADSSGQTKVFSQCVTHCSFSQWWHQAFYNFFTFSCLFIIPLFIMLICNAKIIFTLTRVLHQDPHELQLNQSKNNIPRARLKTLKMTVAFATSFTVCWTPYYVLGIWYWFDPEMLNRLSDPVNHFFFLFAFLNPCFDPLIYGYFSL
Outline: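 HEK293 cells stably expressing cloned human GnRH receptor plus luciferase reporter under LH alpha subunit promoter, plated 24 h before assay. Compound in 1% DMSO added 10 min at 37 °C, then GnRH at 3 nM final; 5 h incubation, luciferase luminescence read. Six concentrations in duplicate; blank-subtracted cps as % of GnRH control; mean of two determinations.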

[7] = molecular target: T1, Gonadotropin-releasing hormone receptor; experiment: Competitive antagonism of GnRH-induced response in the reporter gene assay; assay type: functional; conditions: read-out: pA2 (converted)
Outline: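 Same HEK293 human GnRH receptor luciferase reporter cells. Seven-point GnRH curve (10 µM to 10 pM final) run in duplicate without or with four to five increasing compound concentrations (10 min preincubation, 37 °C), then 5 h and luminescence. GnRH EC50 at each level by four-parameter logistic fit, giving pA2; mean of two determinations in duplicate.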

| IC50 [6] [nM] | SMILES | Inhibition (Rattus norvegicus [4]) [%] | Inhibition (Rattus norvegicus [5]) [%] | further results |
| --- | --- | --- | --- | --- |
|  | CC(=O)N[C@H](Cc1ccc2ccccc2c1)C(=O)N[C@H](Cc1ccc(Cl)cc1)C(=O)N[C@H](Cc1cccnc1)C(=O)N[C@@H](CO)C(=O)N[C@@H](Cc1ccc(NC(=O)[C@@H]2CC(=O)NC(=O)N2)cc1)C(=O)N[C@H](Cc1ccc(NC(=O)[C@@H]2CC(=O)NC(=O)N2)cc1)C(=O)N[C@@H](CC(C)C)C(=O)N[C@@H](CCCCNC(C)C)C(=O)N1CCC[C@H]1C(=O)N[C@H](C)C(N)=O |  |  | HR (Rattus norvegicus [1]): <10%; Inhibition (Rattus norvegicus [2]): >80%; HR (Rattus norvegicus [3]): 11% |
|  | CC(=O)Nc1ccc(C[C@H](NC(=O)[C@H](CO)NC(=O)[C@@H](Cc2cccnc2)NC(=O)[C@@H](Cc2ccc(Cl)cc2)NC(=O)[C@@H](Cc2ccc3ccccc3c2)NC(C)=O)C(=O)N[C@H](Cc2ccc(NC(=O)[C@@H]3CC(=O)NC(=O)N3)cc2)C(=O)N[C@@H](CC(C)C)C(=O)N[C@@H](CCCCNC(C)C)C(=O)N2CCC[C@H]2C(=O)N[C@H](C)C(N)=O)cc1 | >80 |  | HR (Rattus norvegicus [1]): 17%; HR (Rattus norvegicus [3]): 64% |
|  | CNC(=O)Nc1ccc(C[C@H](NC(=O)[C@H](CO)NC(=O)[C@@H](Cc2cccnc2)NC(=O)[C@@H](Cc2ccc(Cl)cc2)NC(=O)[C@@H](Cc2ccc3ccccc3c2)NC(C)=O)C(=O)N[C@H](Cc2ccc(NC(=O)NC)cc2)C(=O)N[C@@H](CC(C)C)C(=O)N[C@@H](CCCCNC(C)C)C(=O)N2CCC[C@H]2C(=O)N[C@H](C)C(N)=O)cc1 (Ac-[d2Nal][dPhe(4-Cl)][d3Pal]S[Phe(4-NH2)]([CO-NHMe])[dPhe(4-NH2)]([CO-NHMe])L[Lys(iPr)]P[dA]-NH2) | >80 |  |  |
|  | CC(=O)N[C@H](Cc1ccc2ccccc2c1)C(=O)N[C@H](Cc1ccc(Cl)cc1)C(=O)N[C@H](Cc1cccnc1)C(=O)N[C@@H](CO)C(=O)N[C@@H](Cc1ccc(NC(=O)[C@@H]2CC(=O)NC(=O)N2)cc1)C(=O)N[C@H](Cc1ccc2ccccc2c1)C(=O)N[C@@H](CC(C)C)C(=O)N[C@@H](CCCCNC(C)C)C(=O)N1CCC[C@H]1C(=O)N[C@H](C)C(N)=O |  | >80 |  |
| 8.9 | CC(=O)Nc1ccc(C[C@@H](NC(=O)[C@H](Cc2ccc(NC(=O)C(NC(N)=O)NC(N)=O)cc2)NC(=O)[C@H](CO)NC(=O)[C@@H](Cc2cccnc2)NC(=O)[C@@H](Cc2ccc(Cl)cc2)NC(=O)[C@@H](Cc2ccc3ccccc3c2)NC(C)=O)C(=O)N[C@@H](CC(C)C)C(=O)N[C@@H](CCCCNC(C)C)C(=O)N2CCC[C@H]2C(=O)N[C@H](C)C(N)=O)cc1 | >80 |  |  |
|  | CC(=O)Nc1ccc(C[C@@H](NC(=O)[C@H](CCNC(N)=O)NC(=O)[C@H](CO)NC(=O)[C@@H](Cc2cccnc2)NC(=O)[C@@H](Cc2ccc(Cl)cc2)NC(=O)[C@@H](Cc2ccc3ccccc3c2)NC(C)=O)C(=O)N[C@@H](CC(C)C)C(=O)N[C@@H](CCCCNC(C)C)C(=O)N2CCC[C@H]2C(=O)N[C@H](C)C(N)=O)cc1 |  | >80 |  |
| 10.8 | CC(=O)Nc1ccc(C[C@@H](NC(=O)[C@H](Cc2ccc(NC(=O)[C@H]3CNC(=O)N3)cc2)NC(=O)[C@H](CO)NC(=O)[C@@H](Cc2cccnc2)NC(=O)[C@@H](Cc2ccc(Cl)cc2)NC(=O)[C@@H](Cc2ccc3ccccc3c2)NC(C)=O)C(=O)N[C@@H](CC(C)C)C(=O)N[C@@H](CCCCNC(C)C)C(=O)N2CCC[C@H]2C(=O)N[C@H](C)C(N)=O)cc1 | >80 |  |  |
|  | COc1ccc(NC(=O)NC[C@H](NC(=O)[C@H](CO)NC(=O)[C@@H](Cc2cccnc2)NC(=O)[C@@H](Cc2ccc(Cl)cc2)NC(=O)[C@@H](Cc2ccc3ccccc3c2)NC(C)=O)C(=O)N[C@H](Cc2ccc(NC(C)=O)cc2)C(=O)N[C@@H](CC(C)C)C(=O)N[C@@H](CCCCNC(C)C)C(=O)N2CCC[C@H]2C(=O)N[C@H](C)C(N)=O)cc1 |  | >80 |  |
| 7.2 | CC(=O)Nc1ccc(C[C@@H](NC(=O)[C@H](Cc2ccc(NC(N)=O)cc2)NC(=O)[C@H](CO)NC(=O)[C@@H](Cc2cccnc2)NC(=O)[C@@H](Cc2ccc(Cl)cc2)NC(=O)[C@@H](Cc2ccc3ccccc3c2)NC(C)=O)C(=O)N[C@@H](CC(C)C)C(=O)N[C@@H](CCCCNC(C)C)C(=O)N2CCC[C@H]2C(=O)N[C@H](C)C(N)=O)cc1 (Ac-[d2Nal][dPhe(4-Cl)][d3Pal]S[Phe(4-NHCONH2)][dPhe(4-NH2)](Ac)L[Lys(iPr)]P[dA]-NH2) | >80 |  |  |
|  | CCNC(=O)[C@@H]1CCCN1C(=O)[C@H](CCCCNC(C)C)NC(=O)[C@H](CC(C)C)NC(=O)[C@@H](Cc1ccc(CNC(N)=O)cc1)NC(=O)[C@H](Cc1ccc(NC(=O)[C@@H]2CC(=O)NC(=O)N2)cc1)NC(=O)[C@H](CO)NC(=O)[C@@H](Cc1cccnc1)NC(=O)[C@@H](Cc1ccc(Cl)cc1)NC(=O)[C@@H](Cc1ccc2ccccc2c1)NC(C)=O | >80 |  |  |
| 8.2 | CC(=O)Nc1ccc(C[C@@H](NC(=O)[C@H](Cc2ccc(NC(=O)c3cnc(O)nc3O)cc2)NC(=O)[C@H](CO)NC(=O)[C@@H](Cc2cccnc2)NC(=O)[C@@H](Cc2ccc(Cl)cc2)NC(=O)[C@@H](Cc2ccc3ccccc3c2)NC(C)=O)C(=O)N[C@@H](CC(C)C)C(=O)N[C@@H](CCCCNC(C)C)C(=O)N2CCC[C@H]2C(=O)N[C@H](C)C(N)=O)cc1 |  | >80 |  |
| 5 | CCNC(=O)Nc1ccc(C[C@H](NC(=O)[C@H](CO)NC(=O)[C@@H](Cc2cccnc2)NC(=O)[C@@H](Cc2ccc(Cl)cc2)NC(=O)[C@@H](Cc2ccc3ccccc3c2)NC(C)=O)C(=O)N[C@H](Cc2ccc(NC(=O)NCC)cc2)C(=O)N[C@@H](CC(C)C)C(=O)N[C@@H](CCCCNC(C)C)C(=O)N2CCC[C@H]2C(=O)N[C@H](C)C(N)=O)cc1 |  | >80 | Kb [7]: 1.26 nM |
| 8.8 | CC(=O)N[C@H](Cc1ccc2ccccc2c1)C(=O)N[C@H](Cc1ccc(Cl)cc1)C(=O)N[C@H](Cc1cccnc1)C(=O)N[C@@H](CO)C(=O)N[C@@H](Cc1ccc(NC(=O)[C@@H]2CC(=O)NC(=O)N2)cc1)C(=O)N[C@H](Cc1ccc(NC(N)=O)cc1)C(=O)N[C@@H](CC(C)C)C(=O)N[C@@H](CCCCNC(C)C)C(=O)N1CCC[C@H]1C(=O)N[C@H](C)C(N)=O [DEGARELIX] | >80 |  | Kb [7]: 0.631 nM |
|  | CC(=O)Nc1ccc(C[C@H](NC(=O)[C@H](CO)NC(=O)[C@@H](Cc2cccnc2)NC(=O)[C@@H](Cc2ccc(Cl)cc2)NC(=O)[C@@H](Cc2ccc3ccccc3c2)NC(C)=O)C(=O)N[C@H](Cc2ccc(CNC(N)=O)cc2)C(=O)N[C@@H](CC(C)C)C(=O)N[C@@H](CCCCNC(C)C)C(=O)N2CCC[C@H]2C(=O)N[C@H](C)C(N)=O)cc1 | >80 |  |  |
|  | CCNC(=O)NC[C@H](NC(=O)[C@H](CO)NC(=O)[C@@H](Cc1cccnc1)NC(=O)[C@@H](Cc1ccc(Cl)cc1)NC(=O)[C@@H](Cc1ccc2ccccc2c1)NC(C)=O)C(=O)N[C@H](Cc1ccc(NC(C)=O)cc1)C(=O)N[C@@H](CC(C)C)C(=O)N[C@@H](CCCCNC(C)C)C(=O)N1CCC[C@H]1C(=O)N[C@H](C)C(N)=O |  | >80 |  |
|  | CC(=O)Nc1ccc(C[C@@H](NC(=O)[C@H](CNC(N)=O)NC(=O)[C@H](CO)NC(=O)[C@@H](Cc2cccnc2)NC(=O)[C@@H](Cc2ccc(Cl)cc2)NC(=O)[C@@H](Cc2ccc3ccccc3c2)NC(C)=O)C(=O)N[C@@H](CC(C)C)C(=O)N[C@@H](CCCCNC(C)C)C(=O)N2CCC[C@H]2C(=O)N[C@H](C)C(N)=O)cc1 |  | >80 |  |
| 8.1 | CC(=O)Nc1ccc(C[C@@H](NC(=O)[C@H](Cc2ccc(NC(=O)C[C@@H]3NC(=O)NC3=O)cc2)NC(=O)[C@H](CO)NC(=O)[C@@H](Cc2cccnc2)NC(=O)[C@@H](Cc2ccc(Cl)cc2)NC(=O)[C@@H](Cc2ccc3ccccc3c2)NC(C)=O)C(=O)N[C@@H](CC(C)C)C(=O)N[C@@H](CCCCNC(C)C)C(=O)N2CCC[C@H]2C(=O)N[C@H](C)C(N)=O)cc1 | >80 |  |  |
